Compounds with a hit are over-represented: about 1.5% of the library has one in this group of screens.
H9c2 protect: protects H9c2 cardiomyocytes from peroxide injury | hit rate 0.63% among 360,000 | H2O2 injury protection, ATPLite, 2 h | protection from H2O2 cell death, % at 20 µM;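 active means compounds giving at least 50% protection of heart cells from peroxide-induced death in the single-dose screen, raw or plate-pattern-corrected value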;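 further: 0% = DMSO wells with peroxide and 100% = DMSO wells without peroxide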
PKA-R1A act: PKA-R1A complex activation; AID 504707; PKA-R1A dissociation, Cy5-IP20 fluorescence polarization; scaled: DMSO 0%, 113 µM cGMP 100%; activation, % at 11.4 µM; hit rate 0.083% among 340,000;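 active means percent activation above the mean of all tested compounds plus 3 SD, cut at about 19% in these data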;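 further: higher means more PKAc released from R1A so a rise in polarization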
PKA-R2B act: activators of human PKA-R2B complex; hit rate 0.079% among 340,000; PKA-R2B holoenzyme dissociation, Cy5-IP20 fluorescence polarization; R2B truncated from residue 108, S112A mutant; 0% DMSO only, 100% 113 µM cGMP; P22694+P31323; activation, % at 11.4 µM;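 active means activation above a cutoff set at the mean over all compounds plus 3 SD, cut at about 18% in these data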;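 further: higher means more holoenzyme dissociation and a rise in polarization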
Target sequence (P31323 whole entry, looked up, other chains not shown, the tested form may be a part): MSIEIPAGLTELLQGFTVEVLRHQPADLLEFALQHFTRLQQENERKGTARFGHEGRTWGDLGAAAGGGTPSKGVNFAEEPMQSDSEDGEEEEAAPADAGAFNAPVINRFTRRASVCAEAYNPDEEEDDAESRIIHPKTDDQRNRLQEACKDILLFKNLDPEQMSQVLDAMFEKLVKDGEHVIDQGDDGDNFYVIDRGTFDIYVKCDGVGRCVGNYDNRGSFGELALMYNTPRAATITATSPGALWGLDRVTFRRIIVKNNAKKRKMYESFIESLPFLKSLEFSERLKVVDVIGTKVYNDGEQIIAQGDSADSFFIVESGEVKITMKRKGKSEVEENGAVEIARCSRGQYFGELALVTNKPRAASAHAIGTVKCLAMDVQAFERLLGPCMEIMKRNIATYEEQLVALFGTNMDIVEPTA
Rin1-Abl PPI inh: inhibitors of human Rin1-Abl protein interaction. AID 588664. P00519+Q13671. inhibition, % at 7.35 µM. TR-FRET Rin1/Abl binding, biochemical. hit rate 0.4% among 360,000; in the data active means inhibition above about 5%, passing the limit was not always enough
TbMetRS inhib: Trypanosoma brucei MetRS inhibition; purified T. brucei MetRS, ATP depletion, Kinase-Glo luminescence; inhibition, % at 11.9 µM; hit rate 0.4% among 360,000; AID 624268;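 active means inhibition above a per-plate cutoff of the control wells' mean inhibition plus 3 SD, cut at about 5.5% in these data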;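 further: 0% = DMSO wells median and 100% = median of wells with control inhibitor compound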
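Assay system: T. brucei methionyl-tRNA synthetase, purified | Medium: HEPES buffer with MgCl2, KCl, DTT, spermine, BSA, pyrophosphatase | Compound: 11.9 µM single point | Incubation: 15 min enzyme-compound preincubation, 2 h reaction, 10 min detection, 25 °C | Measured by: Kinase-Glo luciferase luminescence reporting remaining unconsumed ATP | Measure: % inhibition normalized to control-well medians | Replication: Singlicate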
Rin1 Abl conf: confirmation of inhibitors of human Rin1-Abl interaction; hit rate 49% among 1,300; TR-FRET Rin1-Abl binding, purified proteins; inhibition, % at 7.35 µM; shares compounds with Rin1-Abl PPI inh
GFP quench: quenches GFP fluorescence, counter-screen for Rin1-Abl inhibitors | AID 602125 | inhibition, % at 6.75 µM | inhibitors/quenchers counterscreen | shares compounds with Rin1-Abl PPI inh | hit rate 8.5% among 1,300;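 further: ABL1-eGFP fusion protein alone without its partner RIN1-SBP; 0% = protein with vehicle and 100% = wells lacking protein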
GFP quench DR: counter-screen for Rin1-Abl inhibitors: GFP quenchers, dose response. AID 602182. shares compounds with Rin1-Abl PPI inh. GFP fluorescence interference/quenching counterscreen. 230 tested, under 10 active. IC50, µM; call rule not given here;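 further: ABL1-eGFP fusion protein alone without its RIN1 binding partner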
* marks the source's active call; other numbers are inactive results; . = no result shown. Unless noted, no stated cut-off is given here; in the data, active means inhibition above about 6.5%; inactive means the rest.

SMILES	H9c2 protect	PKA-R1A act	PKA-R2B act	Rin1-Abl PPI inh	TbMetRS inhib	Rin1 Abl conf	GFP quench	others
O=S(=O)(Cc1noc(-c2ccccc2Cl)n1)c1ccccn1	-1	-5	2	1	1	.	.
Nc1c(N(Cc2ccccc2)C(=O)CCc2ccccc2)c(=O)[nH]c(=O)n1Cc1ccccc1	-1	-1	2	9.8*	0	-1	1
CC(C)c1ccc(NC(=O)C2CCC(CNC(=O)[C@@H]3Cc4ccccc4CN3)CC2)cc1 (stereo partly specified)	4	-8	-7	0	0	.	.
O=C(COC(=O)c1ccc(F)c(S(=O)(=O)N2CCOCC2)c1)NC1CC1	-8	-2	-1	2	0	.	.
COc1ccc(-c2[nH][nH]c(=O)c2NC(=O)c2ccccn2)cc1	5	.	.	4	-1	.	.
COc1ccc(C=O)cc1OS(=O)(=O)c1ccc(NC(C)=O)cc1	13	0	-10	8.5*	2	1	0
O=c1[nH]c(=O)c2[nH]c(=S)n(-c3ccccc3)c2[nH]1	2	2	15	5	0	.	.
COCc1cc(CN2CCCC2)c(O)c2ncccc12	11	-11	-5	22*	-1	5	-3
CCCCN(C1CCS(=O)(=O)C1)S(=O)(=O)c1cc(C)ccc1C (stereo unspecified)	-3	-1	-13	0	-1	.	.
CCOC(=O)CCCCCC(=O)Nc1ccc2c(c1)C(=O)N([C@@H](C)CO)C[C@@H](C)[C@H](CN(C)S(=O)(=O)c1cccs1)OCCCC[C@H](C)O2	-7	4	-4	8.2*	0	6	-1
c1ccc2c(c1)ncn2-c1ncnc2sc3c(c12)CCCC3	-3	4	-12	-1	0	.	.
CC(NC(=O)c1ccc(N)cc1)c1ccccc1 (stereo unspecified)	2	2	-6	0	0	.	.
O=C(CSCc1c(Cl)cccc1Cl)Nc1ccc2c(c1)OCO2	4	-8	-2	-3	0	.	.
Cc1nc(-c2ccc(C(=O)N3CCCC3)cc2)cs1	-4	-2	1	6.2*	-2	-1	0
CC(=O)Nc1cccc(-c2ccnc3c2CC(C(=O)NCc2ccc(F)c(F)c2)O3)c1 (stereo unspecified)	4	.	.	1	0	.	.
CCOC(=O)c1cnc(Nc2nc3ccccc3o2)nc1C	-22	4	6	1	-1	.	.
CC(=O)Nc1cccc(-c2ccnc3c2CC(C(=O)NCc2ccc(N(C)C)cc2)O3)c1 (stereo unspecified)	0	.	.	17*	0	10*	1
O=C(O)CC(C(=O)O)N1C(=O)/C(=C/C=C/c2ccco2)SC1=S (stereo unspecified)	-2	7	5	18*	1	11*	13*
COC(=O)C1=C(O)/C(=C\c2ccc(CNS(=O)(=O)c3ccccc3)o2)N=C1C	0	-4	2	6.0*	1	-1	3
C[C@H](CO)N1C[C@H](C)[C@@H](CN(C)S(=O)(=O)c2ccc(F)cc2)Oc2ccc(NC(=O)Nc3ccccc3)cc2C1=O	18	-11	-11	3	2	.	.
Cc1cc(Cl)ccc1OC(C)C(=O)Nc1cnn(CCCC(=O)O)c1 (stereo unspecified)	2	-6	-3	-1	0	.	.
COc1ccc(NC(=O)COC(=O)CCc2nc3ccccc3c(=O)[nH]2)cc1Cl	33	9	-1	1	1	.	.
C#CCOCCOCCOCCNc1nc(N2CCOCC2)nc(N2CCN(C(=O)CCCCCCCCCCNC(=O)[C@H](CO)n3cc(CCCCCN)nn3)CC2)n1	7	-3	0	9.9*	0	9.8*	-1
Cc1ccc(S(=O)(=O)N(C)/N=C2/C(=O)N(CC(=O)O)c3ccccc32)cc1	-3	11	-6	0	0	.	.
O=C(COC(=O)c1cc[n+]([O-])cc1)Nc1ccc(SC(F)F)cc1	22	-8	0	-1	0	.	.
SMILES	H9c2 protect	PKA-R1A act	PKA-R2B act	Rin1-Abl PPI inh	TbMetRS inhib	Rin1 Abl conf	GFP quench	others
O=C(CCl)N(O)c1ccc(C=Cc2ccccc2)cc1	-7	-6	-11	2	0	.	.
O=C(OCCCCOC(=O)c1ccccc1)c1ccccc1	4	-2	-2	2	-1	.	.
O=C(COC(=O)c1ccc([N+](=O)[O-])cc1Cl)Nc1cccnc1Cl	4	2	0	8.7*	0	3	0
c1ccc2c(c1)c1cccc3ccc4cccc2c4c31	6	-3	0	8.2*	-1	4	0
O=C(Nc1ccc(C(F)(F)F)cc1)C1CCN(c2cnccn2)CC1	-3	-4	-12	0	0	.	.
CNc1ccn(C2CCCO2)c(=O)n1 (stereo unspecified)	-3	-8	9	-4	0	.	.
CN(CC(=O)Nc1cccc(Cl)c1)C1=NS(=O)(=O)c2ccccc21	4	6	-13	-1	0	.	.
O=C(NNC(=O)c1cccs1)c1cccnc1	3	3	-5	3	-1	.	.
CCOc1ccc(-c2nnc(N3CCOCC3)c3ccccc23)cc1	1	-4	-2	12*	-1	6.7*	-1
Cc1cc(-c2ccccc2)nc(N/N=C/c2ccc(O)cc2O)n1	37	-5	-7	11*	0	11*	-2
O=C1C=CC(=O)c2c(O)c(N3CCN(CCOCCO)CC3)c(Br)c(O)c21	-14	-2	1	39*	0	54*	25*
COc1ccc(C(CNC(=O)COc2ccc(Cl)c(C)c2)N2CCCCC2)cc1 (stereo unspecified)	0	12	5	-2	0	.	.
Cc1nn(CC(=O)Nc2ccc(C(=O)N3CCCC3)cc2)c(=O)c2ccccc12	-2	0	-2	9.9*	-1	7.4*	2
CC(=O)c1cccc(N(C(=O)CNC(=O)c2ccco2)C(C(=O)NCc2ccco2)c2ccccc2)c1 (stereo unspecified)	24	9	-11	3	-1	.	.
C[C@@H]1O[C@@H](OC[C@H]2O[C@@H](Oc3c(-c4ccc(O)c(O)c4)oc4cc(O)cc(O)c4c3=O)[C@H](O)[C@@H](O)[C@@H]2O)[C@H](O)[C@H](O)[C@H]1O	-6	8	-3	15*	0	21*	2	GFP quench DR=>68
NS(=O)(=O)c1ccc(NC(=O)C2CCCN(S(=O)(=O)c3ccc(F)cc3)C2)cc1 (stereo unspecified)	1	-9	-4	18*	0	4	-5
N#Cc1ccc(C(=O)CSc2n[nH]c(=O)n2Cc2ccco2)cc1	-3	-10	3	-4	0	.	.

Screening data: PubChem BioAssay, several laboratories
